What was measured:
human HAB TSPO = human HAB TSPO (Homo sapiens, UniProt P30536); type: binding; details: pKi – logD for human cerebellum HAB
Measurement of LogD = type: physicochemical; details: n-octanol/sodium phosphate buffer, pH 7.4
Outline: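 Partition of each carbon-11-labelled test compound between n-octanol and sodium phosphate buffer (pH 7.4), run at room temperature. Radioactivity distribution between the phases gives logD.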

Chain of human HAB TSPO (P30536 whole entry): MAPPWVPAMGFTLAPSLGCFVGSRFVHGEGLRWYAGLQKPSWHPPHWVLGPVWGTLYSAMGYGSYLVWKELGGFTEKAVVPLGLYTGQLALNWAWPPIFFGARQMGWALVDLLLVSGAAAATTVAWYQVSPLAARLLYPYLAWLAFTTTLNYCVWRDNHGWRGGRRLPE

## CCC(C)N(C)C(=O)c1cc2ccccc2c(-c2ccccc2Cl)n1 (centres unmarked) [Ligand 1]
Human HAB TSPO
  LipE: 4.37
Measurement of LogD
  logD: 3.97 ± 0.18
